DENV2 CPE rescue: inhibitors of DENV2 cytopathic effect; 350,000 tested, 1.7% active; AID 651640; DENV2-infected cells, cytopathic effect rescue, plate reader; CPE inhibition, % at 9.99 µM; in the data active = CPE inhibition above about 20%, passing the limit was not always enough; inconclusive = no clear call, values can overlap the other calls; tested in BHK-21 cells
XiGFP reactiv: reactivates the inactive X chromosome in mouse fibroblasts; 360,000 tested, 0.055% active; XiGFP mouse fibroblasts, % GFP-positive cells imaging, 3 d; cells co-treated with 5-aza-dC sensitizer; scaled so ellipticine positive control = 100%; activation, % at 7.58 µM;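 active = mean normalized replicate activation at least 10% and every replicate at or above 10%; inconclusive = only one of the two criteria met; inactive = mean below 10% and not all replicates reach 10%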
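assay system = SV40-immortalized XiGFP fibroblast cells, line 68-5-11 | buffer or medium = DMEM plus 5-aza-dC sensitizer | doses = single-point pinned compound dosing | times = 3-day compound exposure, then 15 min fixation at room temperature | benchmarks = positive control ellipticine, 6 µM final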
FN deposition inh: fibronectin deposition inhibition; AH1F fibroblasts, Alexa488-fibronectin deposition fluorescence, overnight; inhibition, % at 12.6 µM; 350,000 tested, 0.086% active; AID 743247;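 active = mean inhibition across replicates of 30% or more, regardless of how many single replicates reach that level; inconclusive = mean under 30% yet at least half of replicates reach 30%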
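Material: AH1F fibroblast monolayer depositing Alexa488-labelled fibronectin into matrix / Amount: 10000 AH1F cells per well / Signal: fluorescence 485/525 nm / Medium: DMEM, 2% serum / Compound: single dose, pinned / Incubation: 1 h cell adhesion before compound, then overnight fibronectin incubation / Reagent: Alexa488-FN, 24 nM final / Read-out: inhibition of fibronectin deposition signal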
Cneo AK release: causes C. neoformans cell lysis; adenylate kinase release luminescence, 4 h; normalised: neutral wells 0, clomiphene wells 100; 360,000 tested, 0.2% active; lysis activity, % at 15 µM;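 active = mean lysis activity across replicates of at least 80%, whatever share of replicates individually reach that level; inactive = mean lysis activity below 80%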
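Assay system: Cryptococcus neoformans yeast cells / Dosing: single-point compound dose / Timing: 4 h at 37 °C static, read 1 h later / Measured by: luminescence of released adenylate kinase using an AK detection reagent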
CFTR F508del cor: correctors of CFTR F508del function in bronchial epithelial cells; 350,000 tested, 0.36% active; CFBE cells, YFP halide quenching; stimulated with forskolin plus potentiator P3; % fluorescence drop versus neutral controls; activity (quench increase), % at 7.58 µM;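 active = mean added fluorescence quench of at least 8% versus neutral control, with both replicates also reaching 8%; inconclusive = only one of the mean or replicate conditions met; inactive = mean below 8% and not both replicates reaching 8%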;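 also: cells transiently co-express mutant CFTR-F508del with the halide-sensitive YFP; corrector assay measuring rescue of mutant channel to the surface after 24 h compound exposure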
PGC1a acetyl inh: lowers PGC1a acetylation signal in U2OS cells; AlphaScreen anti-acetyl-lysine; with virally co-expressed GCN5 acetyltransferase; inhibition, % at 15.6 µM; 350,000 tested, 0.17% active;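 active = every replicate shows inhibition of at least 40%; inconclusive = mean inhibition at least 40% but some replicate below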
Each line names hits and unclear results; the compound was inactive in the other large screens; ! = a repeat was not active. Only some compounds are listed: those with a hit (about 1.9% of all), similar ones and a draw of the others.

Cc1cccc(C)c1NC(=O)C(C)n1c(-c2ccc(=O)[nH]c2)nc2ccccc21 (stereo not drawn)	DENV2 CPE rescue 21 (no result: Cneo AK release, PGC1a acetyl inh)
COCc1cn([C@@H]2C[C@@H]3O[C@H](CO)CC[C@@H]3O[C@@H]2CCc2ccc(-c3ccc(OC)cc3)cc2)nn1	none (no result: XiGFP reactiv, FN deposition inh, Cneo AK release, PGC1a acetyl inh)
C[C@H](CO)N1C[C@H](C)[C@H](CN(C)Cc2ccncc2)Oc2ccc(NC(=O)CCC(F)(F)F)cc2C1=O	Cneo AK release 149 (no result: FN deposition inh)
COc1ccc(CNC(=O)CCNS(=O)(=O)c2ccc(Cl)cc2)cc1	none
CCNC(=O)Nc1ccc2c(c1)C(=O)N(C)[C@@H]1CC[C@@H](CC(=O)NCc3ccc(F)cc3)O[C@H]1CO2	none
C[C@@H]1CN([C@H](C)CO)S(=O)(=O)c2ccc(C#CC3CC3)cc2O[C@@H]1CN(C)Cc1ccncc1	none
Cc1noc(C)c1S(=O)(=O)N(C)C[C@@H]1Oc2ccc(NC(=O)NC3CCCCC3)cc2CC(=O)N([C@H](C)CO)C[C@@H]1C	none
Cn1c(NCc2ccccc2F)nc2cc(-c3ccccc3)sc2c1=O	none
C[C@@H](NC(=O)C[C@@H]1C[C@@H]2c3cc(NC(=O)C4CCOCC4)ccc3O[C@@H]2[C@H](CO)O1)c1ccccc1	none (no result: FN deposition inh)
O=C(Cc1ccccn1)NCC[C@@H]1CC[C@H](NC(=O)CN2CCOCC2)[C@H](CO)O1	none
CCc1nnc(NC(=O)CSc2ncc(-c3ccccc3)[nH]2)s1	none (no result: XiGFP reactiv, FN deposition inh)
CCCn1c(-c2ccc[nH]c2=O)nc2cc(C)c(C)cc21	DENV2 CPE rescue 25 (no result: Cneo AK release)
COc1ccc(NC(=O)N(C)C[C@H]2Oc3ccc(NC(=O)Nc4ccc(F)cc4)cc3CC(=O)N([C@H](C)CO)C[C@@H]2C)cc1	none (no result: FN deposition inh)
C[C@@H]1CCCCO[C@H](CN(C)C(=O)NC2CCCCC2)[C@@H](C)CN([C@H](C)CO)C(=O)c2cc(NS(=O)(=O)c3cn(C)cn3)ccc2O1	none (no result: DENV2 CPE rescue, FN deposition inh, Cneo AK release, CFTR F508del cor, PGC1a acetyl inh)
Cc1ccc(-c2cccc(-c3cc(=O)oc4ccc(C(C)(C)C)cc34)c2)cc1	CFTR F508del cor 8.7 (no result: FN deposition inh)
CCOc1cccc(-c2c(C(=O)N/N=C/c3cccnc3)nnn2-c2nonc2N)c1	none
C[C@@H]1CN([C@H](C)CO)C(=O)c2cc(NC(=O)Nc3ccc(C(F)(F)F)cc3)ccc2O[C@@H]1CN(C)Cc1ccncc1	DENV2 CPE rescue 56.7 (no result: FN deposition inh)
COc1ccc(NC(=O)Nc2ccc3c(c2)C(=O)N([C@H](C)CO)C[C@H](C)[C@@H](CN(C)C(=O)Cc2ccccc2)OCCCC[C@@H](C)O3)cc1	DENV2 CPE rescue 68 (no result: FN deposition inh)
Cc1ccc(C(=O)OCC(=O)N2C(C)CCCC2C)cc1S(=O)(=O)N1CCOCC1 (stereo not drawn)	DENV2 CPE rescue 25.1 (no result: Cneo AK release)
O=C(C[C@H]1C=C[C@@H](NS(=O)(=O)c2ccc(F)cc2)[C@H](CO)O1)NCc1ccc(Cl)c(Cl)c1	none (no result: FN deposition inh)
CO[C@@H]1CN(C)C(=O)c2cc(NS(=O)(=O)c3ccc(C)cc3)ccc2OC[C@@H](C)N(C)C[C@@H]1C	Cneo AK release 139
CN(CC(=O)Nc1ccc2c(c1)OCO2)CC(=O)Nc1ccc(F)c(F)c1F	none (no result: PGC1a acetyl inh)
O=C([C@@H]1[C@@H](CO)[C@@H]2Cn3c(ccc(C4=CCCC4)c3=O)[C@@H]2N1Cc1nccs1)N1CCOCC1	none (no result: FN deposition inh, CFTR F508del cor, PGC1a acetyl inh)
Cc1ccc(S(=O)(=O)N2CC[C@@H]3[C@H]2c2cc(-c4ccccc4F)ccc2N[C@@H]3CO)cc1	Cneo AK release 104
CC=Cc1ccc2n(c1=O)C[C@H]1[C@H](CO)[C@@H](C(=O)N[C@H](C)c3ccccc3)[C@@H]2N1Cc1cccnc1 (mixture of isomers)	none (no result: DENV2 CPE rescue, FN deposition inh, Cneo AK release, PGC1a acetyl inh)
O=C1N[C@@H](Cc2ccccc2)COCc2cn(nn2)CC[C@@H]1Cc1cccc(Cl)c1	none (no result: DENV2 CPE rescue, Cneo AK release, CFTR F508del cor, PGC1a acetyl inh)
CCCC#Cc1ccc([C@H]2[C@@H](CO)N3C(=O)CN(C(=O)NC4CCCC4)C[C@@H]23)cc1	DENV2 CPE rescue 31 (no result: FN deposition inh, Cneo AK release)
O=[N+]([O-])c1ccccc1/C=C/CN1CCN(Cc2ccc3c(c2)OCO3)CC1	DENV2 CPE rescue 47
CCCN1CCC(=O)N([C@H](COc2ccccc2)CC(C)C)CC1	none
CN1c2ccc(C#Cc3cccnc3)cc2[C@@H]2[C@@H](CCN2C(=O)c2cccc(F)c2)[C@H]1CO	DENV2 CPE rescue 59
COc1ccc(/C=C2/SC(=S)N(Cc3ccccc3)C2=O)cc1O	none
O=C(c1ccccn1)N1C[C@H]2[C@@H](c3ccccc31)[C@@H](CO)N2CC1CCCC1	none (no result: DENV2 CPE rescue, FN deposition inh, Cneo AK release, CFTR F508del cor, PGC1a acetyl inh)
O=[N+]([O-])c1ccc(N2CCN(S(=O)(=O)c3ccccc3[N+](=O)[O-])CC2)cc1N1CCc2ccccc2C1	DENV2 CPE rescue 112.2 (no result: CFTR F508del cor)
COc1cccc(-n2c(Cc3cc(=O)[nH]c(=O)[nH]3)nnc2SCC(=O)N2CCCCCC2)c1	DENV2 CPE rescue 69
CCOc1ccc(C(=O)NNC(=O)CCNC(=O)c2ccc(Br)cc2)cc1OC	CFTR F508del cor 21
CC(C)NC(=O)NCC[C@@H]1CC[C@@H](NS(=O)(=O)c2ccccc2)[C@H](CO)O1	none (no result: FN deposition inh, Cneo AK release)
COc1cc2cc(CCOC(=O)CCCC(=O)O)oc(=O)c2cc1OC	none
COc1ccc(S(=O)(=O)NCCC(=O)NCc2ccc(F)cc2)cc1	PGC1a acetyl inh 80 (no result: DENV2 CPE rescue, XiGFP reactiv, CFTR F508del cor)
Cc1ccc(NC(=O)c2ccc([N+](=O)[O-])o2)c(C)c1	none (no result: FN deposition inh)
CN(C)C(=O)c1ccc(-c2ccc3c(c2)[C@H]2[C@H](CCN2C(=O)C2CCCCC2)[C@H](CO)N3C)cc1	none (no result: Cneo AK release)
CNC[C@@H]1Oc2c(NS(=O)(=O)c3ccc(Cl)cc3)cccc2C(=O)N([C@@H](C)CO)C[C@@H]1C	none
C[C@@H]1CCCCO[C@@H](CN(C)Cc2ccc3c(c2)OCO3)[C@H](C)CN([C@@H](C)CO)C(=O)c2cc(NS(=O)(=O)c3cccs3)ccc2O1	DENV2 CPE rescue 112.1! (no result: FN deposition inh)
CC(=O)Nc1ccc2c(c1)C(=O)N(C)[C@@H]1CC[C@@H](CC(=O)Nc3cn(C)nc3C)O[C@H]1CO2	none
C[C@H]1CN([C@@H](C)CO)C(=O)c2cccc(NS(=O)(=O)c3ccc(F)cc3)c2O[C@@H]1CN(C)C(=O)Nc1cccc2ccccc12	none (no result: Cneo AK release)
CCN(CC)CCCNC(=S)N1CCN(c2nc3ccccc3n2CC)CC1	DENV2 CPE rescue 41.1
O=C(NC(=S)Nc1ccccc1N1CCOCC1)c1cccc([N+](=O)[O-])c1	Cneo AK release 258 (no result: FN deposition inh, PGC1a acetyl inh)
CCN1C(=O)c2cccc3c(S(=O)(=O)N(C(C)=O)c4ccc(OC(C)=O)cc4)ccc1c23	CFTR F508del cor 16
CC(C)(C)OC(=O)NOCC(=O)N(CC(=O)c1ccccc1)Cc1ccccc1	DENV2 CPE rescue 28.7
COCCNC(=O)C[C@@H]1C[C@H]2c3cc(NC(=O)C4CCOCC4)ccc3O[C@H]2[C@@H](CO)O1	none
CCO[C@@H]1OC(C(=O)Nc2ccccc2)=C[C@H](c2coc3ccccc3c2=O)[C@H]1CCCO	Cneo AK release 102!
